{"source": "ChEMBL document CHEMBL1124640", "about": "“Synthesis and biological evaluation of certain C-4 substituted pyrazolo[3,4-b]pyridine nucleosides” (1989)", "key": {"[1]": {"experiment": "Cytotoxicity against human B-lymphoblastic cell line WI-L2", "type": "functional", "conditions": "WIL2, read-out: ID50 (the source's name)"}, "[2]": {"test_system": "HeLa", "experiment": "Antiviral activity against rhino 1-A virus in HeLa cells; IA= Inactive", "type": "functional, cell-based", "conditions": "Homo sapiens"}, "[3]": {"test_system": "Visna-maedi virus", "experiment": "Antiviral activity against Visna virus in SCP cells.", "type": "functional, organism-based"}, "[4]": {"test_system": "Human alphaherpesvirus 2", "experiment": "Antiviral activity against herpes 2 virus in Vero cells.", "type": "functional, organism-based", "conditions": "herpes simplex virus type2"}, "[5]": {"test_system": "Human adenovirus 2", "experiment": "Antiviral activity against adeno 2 virus in HeLa cells.", "type": "functional, organism-based"}, "[6]": {"test_system": "Vero", "experiment": "Antiviral activity against Para Flu 3 virus in Vero cells; IA= Inactive", "type": "functional, cell-based", "conditions": "Chlorocebus sabaeus"}, "[7]": {"test_system": "Semliki Forest virus", "experiment": "Antiviral activity against semliki forest virus in Vero cells.", "type": "functional, organism-based"}, "[8]": {"test_system": "Lymphoblastoid cell", "experiment": "Ability to inhibit de novo purine nucleotide biosynthesis at a concentration of 100 uM", "type": "functional", "conditions": "Homo sapiens", "procedure,_shortened": "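De novo purine nucleotide synthesis was measured as [14C]formate incorporation in cultured human lymphoblast cells, with compound at 100 μM. Results are given as percent inhibition.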"}, "[9]": {"test_system": "L1210", "experiment": "Cytotoxicity against murine leukemic cell line L1210", "type": "functional", "conditions": "Mus musculus, read-out: ID50 (the source's name)"}, "[10]": {"test_system": "Vero", "experiment": "Antiviral activity against semliki forest virus in Vero cells", "type": "functional, cell-based", "conditions": "Chlorocebus sabaeus"}, "[11]": {"test_system": "HeLa", "experiment": "Antiviral activity against rhino 1-A virus in HeLa cells", "type": "functional, Homo sapiens"}}, "note": "pIC50: −log10 of the molar value. The source made the active and inactive calls. The calls are words filed in the database; no cut-off is given here."}
{"smiles": "OC[C@H]1OC(n2ncc3c(Cl)ccnc32)[C@H](O)[C@@H]1O", "note": "(stereo partly specified)", "values": [{"measurement": "pIC50", "setting": "[1]", "result": 4.74}, {"measurement": "Activity", "setting": "[2]", "result": "inactive"}, {"measurement": "Activity", "setting": "[3]", "result": "inactive"}, {"measurement": "Activity", "setting": "[4]", "result": "inactive"}, {"measurement": "Activity", "setting": "[5]", "result": "inactive"}, {"measurement": "Activity", "setting": "[6]", "result": "inactive"}, {"measurement": "Activity", "setting": "[7]", "result": "inactive"}, {"measurement": "inhibition at 100 µM", "setting": "[8]", "result": 94, "unit": "%"}, {"measurement": "pIC50", "setting": "[9]", "result": 4.70}]}
{"smiles": "OC[C@H]1OC(n2ncc3cccnc32)[C@@H](O)[C@@H]1O", "note": "(stereo partly specified)", "values": [{"measurement": "Activity", "setting": "[3]", "result": "inactive"}, {"measurement": "Activity", "setting": "[4]", "result": "inactive"}, {"measurement": "Activity", "setting": "[5]", "result": "inactive"}, {"measurement": "Activity", "setting": "[7]", "result": "inactive"}]}
{"smiles": "OC[C@H]1OC(n2ncc3cccnc32)[C@H](O)[C@@H]1O", "note": "(stereo partly specified)", "values": [{"measurement": "Activity", "setting": "[3]", "result": "inactive"}, {"measurement": "Activity", "setting": "[4]", "result": "inactive"}, {"measurement": "Activity", "setting": "[5]", "result": "inactive"}, {"measurement": "Activity", "setting": "[7]", "result": "inactive"}]}
{"smiles": "COc1ccnc2c1cnn2C1O[C@H](CO)[C@@H](O)[C@H]1O", "note": "(stereo partly specified)", "values": [{"measurement": "Activity", "setting": "[3]", "result": "inactive"}, {"measurement": "Activity", "setting": "[4]", "result": "inactive"}, {"measurement": "Activity", "setting": "[5]", "result": "inactive"}, {"measurement": "Activity", "setting": "[7]", "result": "inactive"}]}
{"smiles": "COc1ccnc2c1cnn2[C@H]1C[C@H](O)[C@@H](CO)O1", "values": [{"measurement": "Activity", "setting": "[3]", "result": "inactive"}, {"measurement": "Activity", "setting": "[4]", "result": "inactive"}, {"measurement": "Activity", "setting": "[5]", "result": "inactive"}, {"measurement": "Activity", "setting": "[7]", "result": "inactive"}]}
{"smiles": "Nc1ccnc2c1cnn2C1O[C@H](CO)[C@@H](O)[C@@H]1O", "note": "(stereo partly specified)", "values": [{"measurement": "Activity", "setting": "[2]", "result": "inactive"}, {"measurement": "Activity", "setting": "[3]", "result": "inactive"}, {"measurement": "Activity", "setting": "[4]", "result": "inactive"}, {"measurement": "Activity", "setting": "[5]", "result": "inactive"}, {"measurement": "Activity", "setting": "[6]", "result": "inactive"}, {"measurement": "Activity", "setting": "[7]", "result": "inactive"}]}
{"smiles": "OC[C@H]1OC(n2ncc3c(O)ccnc32)[C@@H](O)[C@@H]1O", "note": "(stereo partly specified)", "values": [{"measurement": "Activity", "setting": "[3]", "result": "inactive"}, {"measurement": "Activity", "setting": "[4]", "result": "inactive"}, {"measurement": "Activity", "setting": "[5]", "result": "inactive"}, {"measurement": "Activity", "setting": "[7]", "result": "inactive"}]}
{"smiles": "Nc1ccnc2c1cnn2C1O[C@H](CO)[C@@H](O)[C@H]1O", "note": "(stereo partly specified)", "values": [{"measurement": "Activity", "setting": "[2]", "result": "inactive"}, {"measurement": "Activity", "setting": "[3]", "result": "inactive"}, {"measurement": "Activity", "setting": "[4]", "result": "inactive"}, {"measurement": "Activity", "setting": "[5]", "result": "inactive"}, {"measurement": "Activity", "setting": "[10]", "result": "inactive"}, {"measurement": "Activity", "setting": "[6]", "result": "inactive"}, {"measurement": "inhibition at 100 µM", "setting": "[8]", "result": 36, "unit": "%"}]}
{"smiles": "O=C1CC=Nc2c1cnn2C1O[C@H](CO)[C@@H](O)[C@H]1O", "note": "(stereo partly specified)", "values": [{"measurement": "pIC50", "setting": "[1]", "result": 4.70}, {"measurement": "Virus rating", "setting": "[11]", "result": 0.6}, {"measurement": "inhibition at 100 µM", "setting": "[8]", "result": 80, "unit": "%"}, {"measurement": "pIC50", "setting": "[9]", "result": "< 4.00"}]}
{"smiles": "OC[C@H]1O[C@@H](n2ncc3c(Cl)ccnc32)C[C@@H]1O", "values": [{"measurement": "Activity", "setting": "[3]", "result": "inactive"}, {"measurement": "Activity", "setting": "[4]", "result": "inactive"}, {"measurement": "Activity", "setting": "[5]", "result": "inactive"}, {"measurement": "Activity", "setting": "[7]", "result": "inactive"}]}
{"smiles": "COc1ccnc2c1cnn2C1O[C@H](CO)[C@@H](O)[C@@H]1O", "note": "(stereo partly specified)", "values": [{"measurement": "Activity", "setting": "[3]", "result": "inactive"}, {"measurement": "Activity", "setting": "[4]", "result": "inactive"}, {"measurement": "Activity", "setting": "[5]", "result": "inactive"}, {"measurement": "Activity", "setting": "[7]", "result": "inactive"}]}
{"smiles": "[N-]=[N+]=Nc1ccnc2c1cnn2C1O[C@H](CO)[C@@H](O)[C@H]1O", "note": "(stereo partly specified)", "values": [{"measurement": "Activity", "setting": "[2]", "result": "inactive"}, {"measurement": "Activity", "setting": "[3]", "result": "inactive"}, {"measurement": "Activity", "setting": "[4]", "result": "inactive"}, {"measurement": "Activity", "setting": "[5]", "result": "inactive"}, {"measurement": "Activity", "setting": "[6]", "result": "inactive"}, {"measurement": "Activity", "setting": "[7]", "result": "inactive"}, {"measurement": "inhibition at 100 µM", "setting": "[8]", "result": 46, "unit": "%"}]}
{"smiles": "OC[C@H]1O[C@@H](n2ncc3cccnc32)C[C@@H]1O", "values": [{"measurement": "Activity", "setting": "[3]", "result": "inactive"}, {"measurement": "Activity", "setting": "[4]", "result": "inactive"}, {"measurement": "Activity", "setting": "[5]", "result": "inactive"}, {"measurement": "Activity", "setting": "[7]", "result": "inactive"}]}
{"smiles": "O=C1CC=Nc2c1cnn2[C@H]1C[C@H](O)[C@@H](CO)O1", "values": [{"measurement": "Activity", "setting": "[3]", "result": "inactive"}, {"measurement": "Activity", "setting": "[4]", "result": "inactive"}, {"measurement": "Activity", "setting": "[5]", "result": "inactive"}, {"measurement": "Activity", "setting": "[7]", "result": "inactive"}]}
{"smiles": "OC[C@H]1OC(n2ncc3c(Cl)ccnc32)[C@@H](O)[C@@H]1O", "note": "(stereo partly specified)", "values": [{"measurement": "Activity", "setting": "[3]", "result": "inactive"}, {"measurement": "Activity", "setting": "[4]", "result": "inactive"}, {"measurement": "Activity", "setting": "[5]", "result": "inactive"}, {"measurement": "Activity", "setting": "[7]", "result": "inactive"}]}
{"smiles": "OC[C@H]1OC(n2ncc3c(OCc4ccccc4)ccnc32)[C@H](O)[C@@H]1O", "note": "(stereo partly specified)", "values": [{"measurement": "Activity", "setting": "[3]", "result": "inactive"}, {"measurement": "Activity", "setting": "[4]", "result": "inactive"}, {"measurement": "Activity", "setting": "[5]", "result": "inactive"}, {"measurement": "Activity", "setting": "[7]", "result": "inactive"}]}
{"smiles": "Nc1ccnc2c1cnn2[C@H]1C[C@H](O)[C@@H](CO)O1", "values": [{"measurement": "Activity", "setting": "[3]", "result": "inactive"}, {"measurement": "Activity", "setting": "[4]", "result": "inactive"}, {"measurement": "Activity", "setting": "[5]", "result": "inactive"}, {"measurement": "Activity", "setting": "[7]", "result": "inactive"}]}
